Legend:
Type in all cases: functional
SN12C = experiment: Growth inhibition of human SN12C cells at 10 uM after 48 hrs by coulter counter method; conditions: read-out: GI
Summary of the method: (§1)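 Single high-dose NCI 60-cell-line panel screen across nine tumor subpanels. Test solutions (0.2 mL) were added in duplicate to wells holding 1.8 mL of culture at 6 × 10⁴ cells/mL. Controls got PBS and DMSO at identical dilutions. Incubation was 48 h at 37 °C in humidified 5% CO₂. Cells were diluted 10-fold in saline, Coulter-counted and dilution-corrected. Results were expressed as percent growth inhibition versus control.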

CAKI-1 = experiment: Growth inhibition of human Caki1 cells at 10 uM after 48 hrs by coulter counter method; conditions: CAKI-1, 48 h, read-out: GI; summary of the method: as §1
COLO 205 = experiment: Growth inhibition of human COLO205 cells at 10 uM after 48 hrs by coulter counter method; conditions: COLO 205, 48 h, read-out: GI; summary of the method: as §1
K562 = experiment: Growth inhibition of human K562 cells at 10 uM after 48 hrs by coulter counter method; conditions: K562, 48 h, read-out: GI; summary of the method: as §1
HL-60(TB) = experiment: Growth inhibition of human HL-60(TB) cells at 10 uM after 48 hrs by coulter counter method; conditions: HL-60, 48 h, read-out: GI
Summary of the method: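 Part of the NCI 60-cell-line single-high-dose panel. Cells were seeded at 6 × 10⁴ cells/mL with test solution in duplicate wells, alongside PBS/DMSO controls at identical dilutions. Plates were held 48 h at 37 °C in a humidified 5% CO₂ incubator. Cells were then diluted 10-fold in saline and counted by Coulter counter, with counts corrected for dilution. Results are percent growth of treated cells, reported as GI %.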

M14 = experiment: Growth inhibition of human M14 cells at 10 uM after 48 hrs by coulter counter method; conditions: M14, 48 h, read-out: GI; summary of the method: as §1
U-251 = experiment: Growth inhibition of human U251 cells at 10 uM after 48 hrs by coulter counter method; conditions: U-251, 48 h, read-out: GI; summary of the method: as §1
NCI-H522 = experiment: Growth inhibition of human NCI-H522 cells at 10 uM after 48 hrs by coulter counter method; conditions: NCI-H522, 48 h, read-out: GI; summary of the method: as §1
[1] = Growth inhibition of human Hs 578T cells at 10 uM after 48 hrs by coulter counter method; conditions: read-out: GI; summary of the method: as §1
PC-3 = experiment: Growth inhibition of human PC3 cells at 10 uM after 48 hrs by coulter counter method; conditions: PC-3, 48 h, read-out: GI; summary of the method: as §1
MDA-MB-468 = experiment: Growth inhibition of human MDA-MB-468 cells at 10 uM after 48 hrs by coulter counter method; conditions: MDA-MB-468, 48 h, read-out: GI; summary of the method: as §1
UACC-62 = experiment: Growth inhibition of human UACC62 cells at 10 uM after 48 hrs by coulter counter method; conditions: UACC-62, 48 h, read-out: GI; summary of the method: as §1
SF-539 = experiment: Growth inhibition of human SF539 cells at 10 uM after 48 hrs by coulter counter method; conditions: SF-539, 48 h, read-out: GI; summary of the method: as §1
A549 = experiment: Growth inhibition of human A549 cells at 10 uM after 48 hrs by coulter counter method; conditions: A549, 48 h, read-out: GI; summary of the method: as §1
KM12 = experiment: Growth inhibition of human KM12 cells at 10 uM after 48 hrs by coulter counter method; conditions: KM12, 48 h, read-out: GI; summary of the method: as §1
SF-268 = experiment: Growth inhibition of human SF268 cells at 10 uM after 48 hrs by coulter counter method; conditions: SF-268, 48 h, read-out: GI; summary of the method: as §1
MCF7 = experiment: Growth inhibition of human MCF7 cells at 10 uM after 48 hrs by coulter counter method; conditions: MCF7, 48 h, read-out: GI; summary of the method: as §1
UO-31 = experiment: Growth inhibition of human UO31 cells at 10 uM after 48 hrs by coulter counter method; conditions: UO-31, 48 h, read-out: GI; summary of the method: as §1
NCI-H23 = experiment: Growth inhibition of human NCI-H23 cells at 10 uM after 48 hrs by coulter counter method; conditions: NCI-H23, 48 h, read-out: GI; summary of the method: as §1
OVCAR-4 = experiment: Growth inhibition of human OVCAR4 cells at 10 uM after 48 hrs by coulter counter method; conditions: OVCAR-4, 48 h, read-out: GI; summary of the method: as §1
SK-MEL-2 = experiment: Growth inhibition of human SK-MEL-2 cells at 10 uM after 48 hrs by coulter counter method; conditions: SK-MEL-2, 48 h, read-out: GI; summary of the method: as §1
HOP-92 = experiment: Growth inhibition of human HOP92 cells at 10 uM after 48 hrs by coulter counter method; conditions: HOP-92, 48 h, read-out: GI; summary of the method: as §1
BT-549 = experiment: Growth inhibition of human BT549 cells at 10 uM after 48 hrs by coulter counter method; conditions: BT-549, 48 h, read-out: GI; summary of the method: as §1
OVCAR-8 = experiment: Growth inhibition of human OVCAR8 cells at 10 uM after 48 hrs by coulter counter method; conditions: OVCAR-8, 48 h, read-out: GI; summary of the method: as §1
T47D = experiment: Growth inhibition of human T47D cells at 10 uM after 48 hrs by coulter counter method; conditions: read-out: GI; summary of the method: as §1
HT-29 = experiment: Growth inhibition of human HT-29 cells at 10 uM after 48 hrs by coulter counter method; conditions: HT-29, 48 h, read-out: GI; summary of the method: as §1
786-0 = experiment: Growth inhibition of human 786-0 cells at 10 uM after 48 hrs by coulter counter method; conditions: 786-0, 48 h, read-out: GI; summary of the method: as §1
MDA-MB-231 = experiment: Growth inhibition of human MDA-MB-231 cells at 10 uM after 48 hrs by coulter counter method; conditions: MDA-MB-231, 48 h, read-out: GI; summary of the method: as §1
SK-MEL-28 = experiment: Growth inhibition of human SK-MEL-28 cells at 10 uM after 48 hrs by coulter counter method; conditions: SK-MEL-28, 48 h, read-out: GI; summary of the method: as §1
NCI-H226 = experiment: Growth inhibition of human NCI-H226 cells at 10 uM after 48 hrs by coulter counter method; conditions: NCI-H226, 48 h, read-out: GI; summary of the method: as §1
SK-OV-3 = experiment: Growth inhibition of human SKOV3 cells at 10 uM after 48 hrs by coulter counter method; conditions: SK-OV-3, 48 h, read-out: GI; summary of the method: as §1
SNB-75 = experiment: Growth inhibition of human SNB75 cells at 10 uM after 48 hrs by coulter counter method; conditions: SNB-75, 48 h, read-out: GI; summary of the method: as §1
CCRF-CEM = experiment: Growth inhibition of human CCRF-CEM cells at 10 uM after 48 hrs by coulter counter method; conditions: read-out: GI; summary of the method: as §1
HCT-116 = experiment: Growth inhibition of human HCT116 cells at 10 uM after 48 hrs by coulter counter method; conditions: HCT-116, 48 h, read-out: GI; summary of the method: as §1
MOLT-4 = experiment: Growth inhibition of human MOLT4 cells at 10 uM after 48 hrs by coulter counter method; conditions: MOLT-4, 48 h, read-out: GI; summary of the method: as §1
IGROV-1 = experiment: Growth inhibition of human IGROV1 cells at 10 uM after 48 hrs by coulter counter method; conditions: IGROV-1, 48 h, read-out: GI; summary of the method: as §1
SR = experiment: Growth inhibition of human SR cells at 10 uM after 48 hrs by coulter counter method; conditions: read-out: GI; summary of the method: as §1

Row | SMILES | inhibition of growth at 10 µM (SN12C) | inhibition of growth at 10 µM (CAKI-1) | inhibition of growth at 10 µM (K562) | inhibition of growth at 10 µM (HL-60(TB)) | inhibition of growth at 10 µM (M14) | inhibition of growth at 10 µM (U-251) | inhibition of growth at 10 µM (NCI-H522) | inhibition of growth at 10 µM [1] | inhibition of growth at 10 µM (PC-3) | inhibition of growth at 10 µM (MDA-MB-468) | inhibition of growth at 10 µM (UACC-62) | inhibition of growth at 10 µM (SF-539) | inhibition of growth at 10 µM (A549) | inhibition of growth at 10 µM (KM12) | inhibition of growth at 10 µM (SF-268) | inhibition of growth at 10 µM (MCF7) | inhibition of growth at 10 µM (UO-31) | inhibition of growth at 10 µM (NCI-H23) | inhibition of growth at 10 µM (OVCAR-4) | inhibition of growth at 10 µM (SK-MEL-2) | other results
1 | CCn1c(-n2ccnc2)nc2ccccc2c1=O | 30% | 46.3% | 37.9% | 30% | 30% | 30% | 30% | 30% | 30% | 30% | 30% | 30% | 30% | 30% | 30% | 30% | 30% | 30% | 30% | 30% | inhibition of growth at 10 µM (COLO 205): 30%; inhibition of growth at 10 µM (HOP-92): 30%; inhibition of growth at 10 µM (BT-549): 30%; inhibition of growth at 10 µM (OVCAR-8): 30%; inhibition of growth at 10 µM (T47D): 30%; inhibition of growth at 10 µM (HT-29): 30%; inhibition of growth at 10 µM (786-0): 30%; inhibition of growth at 10 µM (MDA-MB-231): 30%; inhibition of growth at 10 µM (SK-MEL-28): 30%; inhibition of growth at 10 µM (NCI-H226): 30%; inhibition of growth at 10 µM (SK-OV-3): 30%; inhibition of growth at 10 µM (SNB-75): 30%; inhibition of growth at 10 µM (CCRF-CEM): 30%; inhibition of growth at 10 µM (HCT-116): 30%
2 | O=c1c2ccccc2nc(-n2ccnc2)n1-c1ccccc1 | 30% | 30% | 30% | 30% | 30% | 30% | 30% | 30% | 30% | 30% | 30% | 30% | 30% | 30% | 30% | 30% | 30% | 30% | 30% | 30% | inhibition of growth at 10 µM (MOLT-4): 30%; inhibition of growth at 10 µM (HOP-92): 76.6%; inhibition of growth at 10 µM (BT-549): 30%; inhibition of growth at 10 µM (OVCAR-8): 30%; inhibition of growth at 10 µM (T47D): 30%; inhibition of growth at 10 µM (HT-29): 30%; inhibition of growth at 10 µM (786-0): 30%; inhibition of growth at 10 µM (MDA-MB-231): 30%; inhibition of growth at 10 µM (SK-MEL-28): 30%; inhibition of growth at 10 µM (NCI-H226): 30%; inhibition of growth at 10 µM (SK-OV-3): 30%; inhibition of growth at 10 µM (SNB-75): 30%; inhibition of growth at 10 µM (CCRF-CEM): 30%; inhibition of growth at 10 µM (HCT-116): 30%
3 | NS(=O)(=O)c1ccc(Nc2nc3ccccc3c(=O)n2-c2ccc(Cl)cc2)cc1 | 30% | 30% | 34.3% | 30% | 30% | 30% | 30% | 30% | 30% | 30% | 30% | 30% | 30% | 30% | 30% | 30% | 30% | 30% | 30% | 30% | inhibition of growth at 10 µM (COLO 205): 30%; inhibition of growth at 10 µM (MOLT-4): 38.1%; inhibition of growth at 10 µM (IGROV-1): 30%; inhibition of growth at 10 µM (SR): 30.2%; inhibition of growth at 10 µM (HOP-92): 30%; inhibition of growth at 10 µM (BT-549): 30%; inhibition of growth at 10 µM (OVCAR-8): 30%; inhibition of growth at 10 µM (T47D): 30%; inhibition of growth at 10 µM (HT-29): 30%; inhibition of growth at 10 µM (786-0): 30%; inhibition of growth at 10 µM (MDA-MB-231): 30%; inhibition of growth at 10 µM (SK-MEL-28): 30%; inhibition of growth at 10 µM (NCI-H226): 30%; inhibition of growth at 10 µM (SK-OV-3): 30%; inhibition of growth at 10 µM (SNB-75): 30%; inhibition of growth at 10 µM (CCRF-CEM): 30%; inhibition of growth at 10 µM (HCT-116): 33.6%

Source: ChEMBL document CHEMBL1629431, “Synthesis and antitumor activity of some 2, 3-disubstituted quinazolin-4(3H)-ones and 4, 6- disubstituted- 1, 2, 3, 4-tetrahydroquinazolin-2H-ones” (2010)
